# Test results reported in ChEMBL document CHEMBL1156795, “Rational design of 5-phenyl-3-isoxazolecarboxylic acid ethyl esters as growth inhibitors of Mycobacterium tuberculosis. a potent and selective series for further drug development” (J Med Chem, 2010).
# The source made the active and inactive calls. The calls are words filed in the database; no cut-off is given here.
# How the values were obtained:
# Vero = experiment: (§1) Cytotoxicity against african green monkey Vero cells after 72 hrs; type: cell-based, Chlorocebus sabaeus; conditions: Chlorocebus sabaeus, Vero, 72 h
# [1] = tested on: Mycobacterium tuberculosis; experiment: Antimycobacterial activity against Mycobacterium tuberculosis H37Rv expressing pFCA-luxAB after 10 days by low-oxygen recovery assay; type: functional; conditions: 240 h
# Outline: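 Low oxygen recovery assay (LORA): a luminescence-based read-out of activity against non-replicating Mtb under oxygen-deprived conditions. MIC averaged over two to three independent experiments.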
# [2] = tested on: Mycobacterium tuberculosis; experiment: Antimycobacterial activity against Mycobacterium tuberculosis H37Rv after […] by microplate alamar; type: functional
# Outline: (§2)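 Microplate Alamar blue assay (MABA) on Mtb H37Rv. MIC reported as the average of two to three independent experiments.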
# [3] = tested on: Mycobacterium tuberculosis; experiment: Antimycobacterial activity against Mycobacterium tuberculosis H37Rv; type: functional; outline: as §2
# [4] = as §1; type: cell-based, Chlorocebus sabaeus; conditions: chlorocebus sabaeus, Vero cells; read-out: MIC
# Escherichia coli = experiment: Antimicrobial activity against Escherichia coli; type: functional
# Staphylococcus aureus = experiment: Antimicrobial activity against Staphylococcus aureus; type: functional
# [5] = tested on: Mycolicibacterium smegmatis; experiment: Antimicrobial activity against Mycobacterium smegmatis; type: functional
# Candida albicans = experiment: Antimicrobial activity against Candida albicans; type: functional
# Toxoplasma gondii = experiment: Antimicrobial activity against Toxoplasma gondii; type: functional, organism-based
structure (smiles),measurement,setting,value
CCOC(=O)c1cc(-c2cccc(OCc3cccc(C#N)c3)c2)on1,IC50,Vero,> 128 µM
same,MIC,[1],26.5 µM
same,MIC,[2],0.6 µM
CCOC(=O)c1cc(-c2cccc(OCc3cccc(Cl)c3)c2)on1,IC50,Vero,> 128 µM
same,MIC,[1],10.8 µM
same,MIC,[2],1 µM
O=[N+]([O-])c1cn2c(n1)OC[C@@H](OCc1ccc(OC(F)(F)F)cc1)C2 [PRETOMANID],MIC,[1],3.8 µM
same,MIC,[2],0.3 µM
CCOC(=O)c1cc(-c2ccccc2NC(=O)c2ccccc2)on1,MIC,[1],> 128 µM
same,MIC,[2],> 128 µM
CCOC(=O)c1cc(-c2cccc(OCc3cccc(C(=O)N4CCOCC4)c3)c2)on1,IC50,Vero,> 128 µM
same,MIC,[1],> 128 µM
same,MIC,[2],> 128 µM
CCOC(=O)c1cc(-c2cccc(OCc3cccc(OC)c3)c2)on1,IC50,Vero,> 128 µM
same,MIC,[1],26.7 µM
same,MIC,[2],2.1 µM
CCOC(=O)c1cc(-c2cccc(O)c2)on1,MIC,[1],114 µM
same,MIC,[2],7.3 µM
CCOC(=O)c1cc(-c2cccc(OCc3cc(F)ccc3Cl)c2)on1,MIC,[1],15.1 µM
same,MIC,[2],0.9 µM
CCOC(=O)c1cc(-c2cccc(OCc3ccc(Cl)c(Cl)c3)c2)on1,MIC,[1],10.6 µM
same,MIC,[2],2.7 µM
CCOC(=O)c1cc(-c2ccc(C(O)c3cccc(OC)c3)cc2)on1 (stereo not drawn),MIC,[1],23.9 µM
same,MIC,[2],2.8 µM
CCOC(=O)c1cc(-c2cccc(OCc3cccc(C(F)(F)F)c3F)c2)on1,IC50,Vero,> 128 µM
same,MIC,[1],7 µM
same,MIC,[2],0.6 µM
CCOC(=O)c1cc(-c2cccc(NC(=O)c3cccc(C(F)(F)F)c3)c2)on1,IC50,Vero,> 128 µM
same,MIC,[1],28.3 µM
same,MIC,[2],1.4 µM
CCOC(=O)c1cc(-c2cccc(Oc3cccc(C(F)(F)F)c3)c2)on1,IC50,Vero,> 128 µM
same,MIC,[1],10.5 µM
same,MIC,[2],1 µM
CCOC(=O)c1cc(-c2cccc(OCc3cc(F)cc(F)c3)c2)on1,IC50,Vero,> 128 µM
same,MIC,[1],16.6 µM
same,MIC,[2],4.4 µM
CCOC(=O)c1cc(-c2cccc(OCC(=O)N3CCOCC3)c2)on1,MIC,[1],48.9 µM
same,MIC,[2],13.8 µM
CCOC(=O)c1cc(-c2cccc(Oc3cc(C(F)(F)F)nc4ccccc34)c2)on1,MIC,[3],0.95 µM
CCOC(=O)c1cc(-c2cccc(OCc3cccc(OC(F)(F)F)c3)c2)on1,IC50,Vero,101 µM
same,MIC,[1],13.1 µM
same,MIC,[2],0.7 µM
NNC(=O)c1ccncc1 [ISONIAZID],MCC at 72 h,[4],> 128 µM
same,MIC,[1],> 128 µM
same,MIC,[2],0.5 µM
CCOC(=O)c1cc(-c2cccc(OCc3cccc(N)c3)c2)on1,IC50,Vero,> 128 µM
same,MIC,[1],25.8 µM
same,MIC,[2],1.5 µM
OC(c1cc(C(F)(F)F)nc2c(C(F)(F)F)cccc12)C1CCCCN1 (stereo not drawn) [MEFLOQUINE],MIC,[3],13 µM
CCOC(=O)c1cc(-c2cccc(OCc3cccc(Br)c3)c2)on1,IC50,Vero,> 128 µM
same,MIC,[1],12.7 µM
same,MIC,[2],0.8 µM
CCOC(=O)c1cc(-c2cccc(OCc3cccc(F)c3)c2)on1,IC50,Vero,> 128 µM
same,MIC,[1],18.9 µM
same,MIC,[2],0.8 µM
CCOC(=O)c1cc(-c2cccc(OCc3c(F)cccc3F)c2)on1,IC50,Vero,> 128 µM
same,MIC,[1],12.8 µM
same,MIC,[2],1.2 µM
CCOC(=O)c1cc(COc2cc(C(F)(F)F)nc3c(C(F)(F)F)cccc23)on1,MIC,[3],0.9 µM
CCOC(=O)c1cc(-c2cccc(OCc3c(F)ccc(F)c3F)c2)on1,MIC,[1],10.9 µM
same,MIC,[2],1 µM
CCOC(=O)c1cc(-c2cccc(OCc3ccccc3[N+](=O)[O-])c2)on1,IC50,Vero,> 128 µM
same,MIC,[1],25.8 µM
same,MIC,[2],1.5 µM
CCOC(=O)c1cc(-c2cccc(OCc3ccccc3)c2)on1,IC50,Vero,> 128 µM
same,MIC,[1],41.5 µM
same,MIC,[2],1.2 µM
CCOC(=O)c1cc(-c2cccc(NCc3cccc(C(F)(F)F)c3)c2)on1,IC50,Vero,> 128 µM
same,MIC,[1],15.3 µM
same,MIC,[2],1.1 µM
CCOC(=O)c1cc(-c2cccc(OCc3ccc(F)c(F)c3)c2)on1,IC50,Vero,> 128 µM
same,MIC,[1],19.2 µM
same,MIC,[2],0.6 µM
CCOC(=O)c1cc(-c2cccc(OCc3ccc(F)cc3)c2)on1,MIC,[1],24 µM
same,MIC,[2],1.8 µM
CCOC(=O)c1cc(/C=C/c2cccc(C(F)(F)F)c2)on1,MIC,[3],0.73 µM
CCOC(=O)c1cc(-c2cccc(OCc3ccc(F)c(F)c3)c2)[nH]n1,MIC,[1],> 128 µM
same,MIC,[2],32 µM
CCOC(=O)c1cc(-c2ccc(NCc3cccc(C(F)(F)F)c3)cc2)on1,IC50,Vero,> 128 µM
same,MIC,[1],6.3 µM
same,MIC,[2],0.6 µM
CCOC(=O)c1cc(-c2cccc(OCc3ccccc3C(F)(F)F)c2)on1,IC50,Vero,> 128 µM
same,MIC,[1],34.8 µM
same,MIC,[2],1.5 µM
CO[C@H]1/C=C/O[C@@]2(C)Oc3c(C)c(O)c4c(O)c(c(/C=N/N5CCN(C)CC5)c(O)c4c3C2=O)NC(=O)/C(C)=C\C=C\[C@H](C)[C@H](O)[C@@H](C)[C@@H](O)[C@@H](C)[C@H](OC(C)=O)[C@@H]1C [RIFAMPIN],MIC,[1],1.9 µM
same,MIC,[2],0.1 µM
CCOC(=O)c1cc(-c2cccc(OCc3cccc(C)c3)c2)on1,IC50,Vero,> 128 µM
same,MIC,[1],14.9 µM
same,MIC,[2],1.2 µM
CCOC(=O)c1cc(-c2cccc(OCc3ccccc3Cl)c2)on1,IC50,Vero,> 128 µM
same,MIC,[1],10.1 µM
same,MIC,[2],0.9 µM
CCOC(=O)c1cc(-c2cccc(OCc3ccc(F)c(F)c3F)c2)on1,IC50,Vero,> 128 µM
same,MIC,[1],12.6 µM
same,MIC,[2],0.9 µM
CCOC(=O)c1cc(-c2cccc(OCc3cccc(F)c3F)c2)on1,IC50,Vero,> 128 µM
same,MIC,[1],26.8 µM
same,MIC,[2],1.6 µM
CCOC(=O)c1cc(-c2cccc(OCc3ccccc3F)c2)on1,MIC,[1],19.1 µM
same,MIC,[2],1.1 µM
CCOC(=O)c1cc(-c2cccc(OCc3cccc(C(F)(F)F)c3)c2)on1,MIC,Escherichia coli,> 100 µM
same,MIC,Staphylococcus aureus,> 100 µM
same,MIC,[5],> 100 µM
same,IC50,Vero,> 128 µM
same,MIC,[1],8 µM
same,MIC,[2],0.6 µM
same,MIC,Candida albicans,> 100 µM
same,Activity,Toxoplasma gondii,inactive
CCOC(=O)c1ccc(COc2cccc(-c3cc(C(=O)OCC)no3)c2)cc1,IC50,Vero,> 128 µM
same,MIC,[1],32.7 µM
same,MIC,[2],0.4 µM
CCOC(=O)c1cc(-c2cccc(OCc3cccc([N+](=O)[O-])c3)c2)on1,IC50,Vero,> 128 µM
same,MIC,[1],8.7 µM
same,MIC,[2],0.6 µM
CCOC(=O)c1cc(-c2cccc(OCc3ccc(C(F)(F)F)cc3)c2)on1,IC50,Vero,> 128 µM
same,MIC,[1],11.8 µM
same,MIC,[2],0.4 µM
CCOC(=O)c1cc(-c2cccc(OCc3ccc(F)cc3F)c2)on1,IC50,Vero,> 128 µM
same,MIC,[1],15.7 µM
same,MIC,[2],1 µM
CCOC(=O)c1cc(-c2cccc(OCc3cc(F)ccc3F)c2)on1,IC50,Vero,> 128 µM
same,MIC,[1],23.7 µM
same,MIC,[2],0.9 µM
